# Activity calls are given as the source filed them. The rule behind the calls is not given here.
# Columns and labels:
# Bacillus anthracis [1] = assay: Protection against Bacillus anthracis challenged BALB/c mouse at 50 mg/kg, iv; type: functional, organism-based; design: dose 50 mg/kg
# Mus musculus [2] = assay: Survival of BALB/c mouse infected with Staphylococcus aureus PGO#172 assessed as mortality at 50 mg/kg, iv; type: functional, organism-based; design: dose 50 mg/kg
# Method in brief: (§1)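 Mice received a lethal dose of S. aureus PGO#172 (ATCC#29213) by intraperitoneal injection. They were treated with an iv bolus at 1, 5, 10, 25 or 50 mg/kg, in groups of five. Mortality was the endpoint, and ED50 was derived from the dose-response.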
# Bacillus anthracis [3] = assay: Protection against Bacillus anthracis challenged BALB/c mouse at 25 mg/kg, iv; type: functional, organism-based; design: dose 25 mg/kg
# Mus musculus [4] = assay: Survival of BALB/c mouse infected with Staphylococcus aureus PGO#172 assessed as mortality at 1 mg/kg, iv; type: functional, organism-based; design: dose 1 mg/kg; method in brief: as §1
# [5] = system: Staphylococcus haemolyticus; assay: Antimicrobial activity against Staphylococcus haemolyticus 602 isolate; type: functional
# Method in brief: (§2)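 MICs were run by broth microdilution as recommended by NCCLS, in cation-adjusted Mueller-Hinton broth. Compound was serially diluted 2-fold, over a final range of 64 to 0.03 µg/mL after inoculation.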
# Enterococcus faecalis [6] = assay: Antimicrobial activity against vancomycin-susceptible Enterococcus faecalis 559 isolate; type: functional; method in brief: as §2
# Enterococcus faecium [7] = assay: Antimicrobial activity against vancomycin-resistant Enterococcus faecium 569 isolate; type: functional; method in brief: as §2
# Staphylococcus aureus [8] = assay: Antimicrobial activity against glycopeptide intermediate resistant Staphylococcus aureus 3798 isolate; type: functional; method in brief: as §2
# Staphylococcus aureus [9] = assay: Antimicrobial activity against glycopeptide intermediate resistant Staphylococcus aureus 3793 isolate; type: functional; method in brief: as §2
# [10] = system: Staphylococcus epidermidis; assay: Antimicrobial activity against Staphylococcus epidermidis 533 isolate; type: functional; method in brief: as §2
# Enterococcus faecium [11] = assay: Antimicrobial activity against vancomycin-susceptible Enterococcus faecium 568 isolate; type: functional; method in brief: as §2
# Enterococcus faecalis [12] = assay: Antimicrobial activity against vancomycin-resistant Enterococcus faecalis 560 isolate; type: functional; method in brief: as §2
# Bacillus anthracis [13] = assay: Antimicrobial activity against Bacillus anthracis HH105-6 isolate; type: functional
# Bacillus anthracis [14] = assay: Antimicrobial activity against Bacillus anthracis HH113-6R isolate; type: functional
# Bacillus anthracis [15] = assay: Protection against Bacillus anthracis challenged BALB/c mouse at 106 mg/kg, iv after 3 days; type: functional, organism-based; design: dose 106 mg/kg
# Mus musculus [16] = assay: Survival of BALB/c mouse pulmonary challenged with Bacillus anthracis at 114 mg/kg, po; type: functional
# Mus musculus [17] = assay: Protection against pulmonary anthrax BALB/c mouse model infected with Bacillus anthracis at 135 mg/kg, po after 6 days; type: functional; details: 144 h
# Bacillus anthracis [18] = assay: Antimicrobial activity against Bacillus anthracis HH105-5 isolate; type: functional
# Bacillus anthracis [19] = assay: Antimicrobial activity against Bacillus anthracis HHT105-5R isolate; type: functional
# Mus musculus [20] = assay: Survival of pulmonary anthrax BALB/c mouse model infected with Bacillus anthracis Ames at 30 mg/kg, sc after 6 days; type: functional; details: 144 h, route subcutaneous
# Bacillus anthracis [21] = assay: Antimicrobial activity against Bacillus anthracis HH105-5R isolate; type: functional
# Staphylococcus aureus [22] = assay: Antimicrobial activity against methicillin-resistant Staphylococcus aureus Stau_Mu50-HIP5406 isolate; type: functional; method in brief: as §2
# Mus musculus [23] = assay: Survival of BALB/c mouse pulmonary challenged with Bacillus anthracis at 0.3 mg/kg; type: functional
# Mus musculus [24] = assay: Survival of BALB/c mouse pulmonary challenged with Bacillus anthracis at 3 mg/kg; type: functional
# Enterococcus faecalis [25] = assay: Antimicrobial activity against vancomycin-resistant Enterococcus faecalis Enfa_vre-2 isolate; type: functional; method in brief: as §2
# Enterococcus faecalis [26] = assay: Antimicrobial activity against vancomycin-susceptible Enterococcus faecalis Enfa_29212 isolate; type: functional; method in brief: as §2
# Enterococcus faecalis [27] = assay: Antimicrobial activity against vancomycin-resistant Enterococcus faecalis Enfa_t29862 isolate; type: functional; method in brief: as §2
# Staphylococcus aureus [28] = assay: Antimicrobial activity against methicillin-resistant Staphylococcus aureus Stau_29213 isolate; type: functional; method in brief: as §2
# Mus musculus [29] = assay: Survival of pulmonary anthrax BALB/c mouse model infected with Bacillus anthracis Ames at 100 mg/kg, sc after 6 days; type: functional; details: 144 h, route subcutaneous
# Mus musculus [30] = assay: Survival of BALB/c mouse pulmonary challenged with Bacillus anthracis at 1 mg/kg; type: functional
# Staphylococcus aureus [31] = assay: Antimicrobial activity against methicillin-resistant Staphylococcus aureus Stau_HIP5827 isolate; type: functional; method in brief: as §2
# Mus musculus [32] = species on record: Mus musculus; assay: Effect on survival of BALB/c mouse infected with Staphylococcus aureus PGO#172; type: functional; method in brief: as §1
# Staphylococcus aureus [33] = assay: Antimicrobial activity against methicillin-resistant Staphylococcus Stau_33591 isolate; type: functional; method in brief: as §2
# Streptococcus pyogenes = assay: Antimicrobial activity against Streptococcus pyogenes Stpy_8668 isolate; type: functional
# Escherichia coli = assay: Antimicrobial activity against Escherichia coli Esco_25922 isolate; type: functional
# Mus musculus [34] = assay: Survival of BALB/c mouse pulmonary challenged with Bacillus anthracis at 10 mg/kg; type: functional
# Mus musculus [35] = assay: Survival of pulmonary anthrax BALB/c mouse model infected with Bacillus anthracis Ames at 30 mg/kg, sc twice daily for 6 days; type: functional; details: 144 h, route subcutaneous
# Mus musculus [36] = assay: Survival of pulmonary anthrax BALB/c mouse model infected with Bacillus anthracis Ames at 10 mg/kg, sc after 6 days; type: functional; details: 144 h, route subcutaneous
# Staphylococcus aureus [37] = assay: Antimicrobial activity against methicillin-resistant Staphylococcus aureus Stau_b11386 isolate; type: functional; method in brief: as §2
# Bacillus anthracis [38] = assay: Antimicrobial activity against Bacillus anthracis Ames; type: functional
# [39] = Cmax in BALB/c mouse at 25 mg/kg, sc; type: ADME, organism-based; design: dose 25 mg/kg, route subcutaneous; details: in vivo
# Method in brief: (§3)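 Female BALB/c mice received the test compound by the iv, sc, ip or po route. Plasma exposure gave Cmax, bioavailability from the sc, ip and po routes, iv half-life, clearance and Vss. Clinical observations and mortality were also recorded.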
# [40] = Bioavailability in BALB/c mouse at 25 mg/kg, sc; type: ADME, organism-based; details: in vivo; method in brief: as §3
# [41] = Bioavailability in BALB/c mouse at 70 mg/kg, po; type: ADME, organism-based; details: in vivo; method in brief: as §3
# [42] = Bioavailability in BALB/c mouse at 25 mg/kg, ip; type: ADME, organism-based; details: in vivo; method in brief: as §3
# [43] = Cmax in BALB/c mouse at 25 mg/kg, ip; type: ADME, organism-based; design: dose 25 mg/kg, route intraperitoneal; details: in vivo; method in brief: as §3
# [44] = Half life in BALB/c mouse at 25 mg/kg, iv; type: ADME, organism-based; design: dose 25 mg/kg, route intravenous; details: in vivo; method in brief: as §3
# [45] = Clearance in BALB/c mouse at 25 mg/kg, iv; type: ADME, organism-based; design: dose 25 mg/kg, route intravenous; details: in vivo; method in brief: as §3
# [46] = Volume of distribution in BALB/c mouse at 25 mg/kg, iv; type: ADME, organism-based; design: dose 25 mg/kg, route intravenous; details: in vivo, read-out: Vss; method in brief: as §3
# [47] = Cmax in BALB/c mouse at 25 mg/kg, iv; type: ADME, organism-based; design: dose 25 mg/kg, route intravenous; details: in vivo; method in brief: as §3
smiles,measurement,setting,value
CN[C@H](CC(C)C)C(=O)N[C@H]1C(=O)N[C@@H](CC(N)=O)C(=O)N[C@H]2C(=O)N[C@H]3C(=O)N[C@H](C(=O)N[C@@H](C(=O)NC45CC6CC(CC(C6)C4)C5)c4cc(O)cc(O)c4-c4cc3ccc4O)[C@H](O[C@@H]3C[C@@](C)(N)[C@H](O)[C@@H](C)O3)c3ccc(cc3)Oc3cc2cc(c3O[C@H]2O[C@@H](CO)[C@H](O)[C@@H](O)[C@@H]2O[C@H]2C[C@](C)(N)[C@@H](O)[C@H](C)O2)Oc2ccc(cc2Cl)[C@H]1O,Activity,Bacillus anthracis [1],Active
same,Activity,Mus musculus [2],Active
same,Activity,Bacillus anthracis [3],Active
same,Activity,Mus musculus [4],inactive
CN[C@H](CC(C)C)C(=O)N[C@H]1C(=O)N[C@@H](CC(N)=O)C(=O)N[C@H]2C(=O)N[C@H]3C(=O)N[C@H](C(=O)N[C@H](C(=O)NC4C5CC6CC(C5)CC4C6)c4cc(O)cc(O)c4-c4cc3ccc4O)[C@H](O[C@@H]3C[C@@](C)(N)[C@H](O)[C@@H](C)O3)c3ccc(cc3)Oc3cc2cc(c3O[C@H]2O[C@@H](CO)[C@H](O)[C@@H](O)[C@@H]2O[C@H]2C[C@](C)(N)[C@@H](O)[C@H](C)O2)Oc2ccc(cc2Cl)[C@H]1O (stereo partly drawn),MIC,[5],1 µg/mL
same,MIC,Enterococcus faecalis [6],1 µg/mL
same,MIC,Enterococcus faecium [7],16 µg/mL
same,MIC,Staphylococcus aureus [8],2 µg/mL
same,MIC,Staphylococcus aureus [9],2 µg/mL
same,MIC,[10],0.5 µg/mL
same,MIC,Enterococcus faecium [11],1 µg/mL
same,MIC,Enterococcus faecalis [12],16 µg/mL
O=C(O)c1cn(C2CC2)c2cc(N3CCNCC3)c(F)cc2c1=O [CIPROFLOXACIN],MIC,Bacillus anthracis [13],32 µg/mL
same,MIC,Bacillus anthracis [14],4 µg/mL
same,Activity,Bacillus anthracis [15],Active
same,survival at 114 mg/kg,Mus musculus [16],87.5%
same,survival at 135 mg/kg,Mus musculus [17],75%
same,MIC,Bacillus anthracis [18],8 µg/mL
same,MIC,Bacillus anthracis [19],8 µg/mL
same,survival at 30 mg/kg,Mus musculus [20],75%
same,MIC,Bacillus anthracis [21],4 µg/mL
CN[C@H](CC(C)C)C(=O)N[C@H]1C(=O)N[C@@H](CC(N)=O)C(=O)N[C@H]2C(=O)N[C@H]3C(=O)N[C@H](C(=O)N[C@H](C(=O)NC45CC6CC(CC(C6)C4)C5)c4cc(O)cc(O)c4-c4cc3ccc4O)[C@H](O[C@@H]3C[C@@](C)(N)[C@H](O)[C@@H](C)O3)c3ccc(cc3)Oc3cc2cc(c3O[C@H]2O[C@@H](CO)[C@H](O)[C@@H](O)[C@@H]2O[C@H]2C[C@](C)(N)[C@@H](O)[C@H](C)O2)Oc2ccc(cc2Cl)[C@H]1O [listing 1 of 2 here],MIC,[5],0.25 µg/mL
same,MIC,Staphylococcus aureus [22],0.4 µg/mL
same,survival at 0.3 mg/kg,Mus musculus [23],12.5%
same,survival at 3 mg/kg,Mus musculus [24],62.5%
same,MIC,Bacillus anthracis [13],0.5 µg/mL
same,MIC,Enterococcus faecalis [6],0.5 µg/mL
same,MIC,Enterococcus faecium [7],4 µg/mL
same,MIC,Enterococcus faecalis [25],12.5 µg/mL
same,MIC,Staphylococcus aureus [8],2 µg/mL
same,MIC,Staphylococcus aureus [9],1 µg/mL
same,MIC,Enterococcus faecalis [26],0.4 µg/mL
same,MIC,Enterococcus faecalis [27],6.25 µg/mL
same,MIC,Bacillus anthracis [14],0.5 µg/mL
same,MIC,Staphylococcus aureus [28],0.78 µg/mL
same,survival at 100 mg/kg,Mus musculus [29],100%
same,survival at 1 mg/kg,Mus musculus [30],50%
same,MIC,Staphylococcus aureus [31],1.56 µg/mL
same,ED50,Mus musculus [32],20.4 mg/kg
same,MIC,Staphylococcus aureus [33],0.78 µg/mL
same,MIC,Streptococcus pyogenes,0.2 µg/mL
same,MIC,[10],0.25 µg/mL
same,MIC,Escherichia coli,> 50 µg/mL
same,survival at 10 mg/kg,Mus musculus [34],85.7%
same,MIC,Bacillus anthracis [18],0.5 µg/mL
same,survival at 30 mg/kg,Mus musculus [35],86%
same,MIC,Enterococcus faecium [11],0.5 µg/mL
same,survival at 10 mg/kg,Mus musculus [36],88%
same,MIC,Bacillus anthracis [19],0.25 µg/mL
same,MIC,Staphylococcus aureus [37],0.78 µg/mL
same,MIC,Enterococcus faecalis [12],8 µg/mL
same,survival at 30 mg/kg,Mus musculus [20],88%
same,MIC,Bacillus anthracis [21],0.25 µg/mL
same,MIC,Bacillus anthracis [38],0.5 µg/mL
CN[C@H](CC(C)C)C(=O)N[C@H]1C(=O)N[C@@H](CC(N)=O)C(=O)N[C@H]2C(=O)N[C@H]3C(=O)N[C@H](C(=O)N[C@H](C(=O)NC45CC6CC(CC(C6)C4)C5)c4cc(O)cc(O)c4-c4cc3ccc4O)[C@H](O[C@@H]3C[C@@](C)(N)[C@H](O)[C@@H](C)O3)c3ccc(cc3)Oc3cc2cc(c3O[C@H]2O[C@@H](CO)[C@H](O)[C@@H](O)[C@@H]2O[C@H]2C[C@](C)(N)[C@@H](O)[C@H](C)O2)Oc2ccc(cc2Cl)[C@H]1O [listing 2 of 2 here],Cmax,[39],7200 ng/mL
same,bioavailability,[40],78%
same,bioavailability,[41],0%
same,bioavailability,[42],95%
same,Cmax,[43],9700 ng/mL
same,half-life,[44],2.8 h
same,clearance,[45],8.93 mL/min/kg
same,Vd,[46],2.18 L/kg
same,Cmax,[47],11500 ng/mL

# Source: ChEMBL document CHEMBL1146231, “Novel semisynthetic derivative of antibiotic Eremomycin active against drug-resistant gram-positive pathogens including Bacillus anthracis” (J Med Chem, 2007)
